Results on 23 compounds are retold here after ChEMBL document CHEMBL3351336, “Synthesis and evaluation of novel triazoles and mannich bases functionalized 1,4-dihydropyridine as angiotensin converting enzyme (ACE) inhibitors” (Bioorg Med Chem, 2014).

In assay [1] the target is T1, Angiotensin-converting enzyme (Oryctolagus cuniculus) (UniProt P12822).
T1 sequence (whole entry): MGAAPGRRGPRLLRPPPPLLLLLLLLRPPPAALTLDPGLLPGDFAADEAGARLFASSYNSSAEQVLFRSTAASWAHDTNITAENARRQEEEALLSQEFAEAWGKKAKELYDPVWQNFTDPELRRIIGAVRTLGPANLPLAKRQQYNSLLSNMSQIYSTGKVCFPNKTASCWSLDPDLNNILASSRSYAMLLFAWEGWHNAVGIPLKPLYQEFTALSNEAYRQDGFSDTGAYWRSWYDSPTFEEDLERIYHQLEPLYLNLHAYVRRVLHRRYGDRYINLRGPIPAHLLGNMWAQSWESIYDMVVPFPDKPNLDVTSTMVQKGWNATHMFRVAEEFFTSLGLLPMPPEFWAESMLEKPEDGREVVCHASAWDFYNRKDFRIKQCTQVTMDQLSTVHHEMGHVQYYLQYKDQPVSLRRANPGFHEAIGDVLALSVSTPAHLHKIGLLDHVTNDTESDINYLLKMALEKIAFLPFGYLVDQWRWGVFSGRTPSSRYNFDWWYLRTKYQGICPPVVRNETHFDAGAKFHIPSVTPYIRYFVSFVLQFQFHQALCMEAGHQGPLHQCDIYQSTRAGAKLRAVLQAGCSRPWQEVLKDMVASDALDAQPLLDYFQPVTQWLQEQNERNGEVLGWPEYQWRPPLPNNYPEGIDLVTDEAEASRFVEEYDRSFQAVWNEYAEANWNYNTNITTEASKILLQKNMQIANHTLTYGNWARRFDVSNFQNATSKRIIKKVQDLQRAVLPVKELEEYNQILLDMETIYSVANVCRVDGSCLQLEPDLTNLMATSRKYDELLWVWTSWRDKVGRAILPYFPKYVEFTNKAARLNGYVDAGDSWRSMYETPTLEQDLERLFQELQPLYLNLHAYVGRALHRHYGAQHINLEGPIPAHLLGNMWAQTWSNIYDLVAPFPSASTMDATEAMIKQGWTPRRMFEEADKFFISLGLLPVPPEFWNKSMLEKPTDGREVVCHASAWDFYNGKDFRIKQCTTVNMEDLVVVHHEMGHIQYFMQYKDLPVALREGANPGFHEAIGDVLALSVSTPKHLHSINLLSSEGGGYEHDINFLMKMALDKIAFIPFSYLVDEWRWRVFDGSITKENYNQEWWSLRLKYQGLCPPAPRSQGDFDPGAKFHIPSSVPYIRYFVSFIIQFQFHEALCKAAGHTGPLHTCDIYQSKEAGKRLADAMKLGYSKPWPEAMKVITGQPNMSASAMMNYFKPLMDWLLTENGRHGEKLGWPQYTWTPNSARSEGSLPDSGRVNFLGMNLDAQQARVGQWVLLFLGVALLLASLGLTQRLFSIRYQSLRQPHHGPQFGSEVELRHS
Description: (§1) Inhibition of rabbit lung ACE using hippuryl-histidyl-leucine as substrate assessed as release of hippuric acid incubated for 10 mins prior to substrate addition measured after 30 mins by spectrophotometry.

The target in assay [2] is T2, Angiotensin-converting enzyme (Oryctolagus cuniculus, UniProt P12822).
T2 sequence (P12822 whole entry): T1 sequence (whole entry)
The description is as §1.

The next assay relates to A549. The assay is described as follows: Cytotoxicity against human A549 cells after 24 hrs by MTT assay. Type of assay: cell-based. Particulars: A549, 24 h. The gist of the method:
(§2)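 Cells kept in DMEM with 10% heat-inactivated FBS, penicillin, streptomycin and 2 mM L-glutamine at 37 °C, 5% CO2, passaged every 2–3 days. 1 × 10^4 cells/well seeded, grown 24 h, then exposed to compounds (10 µM–1000 µM) beside vehicle control for 24 h. MTT added for 4 h, formazan dissolved in DMSO, absorbance read at 540 nm; survival versus control, EC50 by probit analysis.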
(In general: Formazan colour is commonly taken as a measure of viable cells.)

In another assay the test system is HEK293. The assay is described as follows: Cytotoxicity against human HEK293 cells after 24 hrs by MTT assay. Type of assay: cell-based. Particulars: HEK293, 24 h. Summed up: as §2

For orientation: IC50 means the concentration that inhibits the measured activity by half.

The source made the active and inactive calls. The rule behind the calls is not given here.

As to `CCOC(=O)C1=C(C)NC(C)=C(C(=O)OCC)C1c1cc(Br)cc(Br)c1OCC#CCN1CCN(c2ccc(F)cc2)CC1`, in assay [1], the inhibition result is “inactive”. Still for that read-out and setting: then `CCOC(=O)C1=C(C)NC(C)=C(C(=O)OCC)C1c1cc(Br)cc(Br)c1OCc1cn(CC(=O)NCc2ccc(OC(F)(F)F)cc2)nn1`, with “inactive”; and `CCOC(=O)C1=C(C)NC(C)=C(C(=O)OCC)C1c1cc(Br)ccc1OCc1cn(CC(=O)NC2CCCCC2)nn1`, with “inactive”; and `CCOC(=O)C1=C(C)NC(C)=C(C(=O)OCC)C1c1cccc(OC)c1OCC#CCN1CCOCC1`, with “inactive”. For the compound `CCOC(=O)C1=C(C)NC(C)=C(C(=O)OCC)C1c1cc(Br)cc(Br)c1OCc1cn(CC(=O)NC2CC2)nn1`, the inhibition entry in assay [1] is “inactive”.

Take `CCOC(=O)C1=C(C)NC(C)=C(C(=O)OCC)C1c1cccc(OC)c1OCC#CCN1CCN(c2ccccc2)CC1`: the inhibition entry in assay [1] was “inactive”. For `CCOC(=O)C1=C(C)NC(C)=C(C(=O)OCC)C1c1cccc(OC)c1OCc1cn(CC(=O)Nc2nc3ccc(F)cc3s2)nn1`, the inhibition entry in assay [1] was “Dose-dependent effect”. Besides, the half-inhibitory concentration (IC50) in assay [2] is 0.713 µM; in the assay with A549 it was over 1000 µM; in the assay with HEK293 it was over 1000 µM. Take `CCOC(=O)C1=C(C)NC(C)=C(C(=O)OCC)C1c1cc(Br)cc(Br)c1OCC#CCN1CCN(C)CC1`: the inhibition result in assay [1] is “inactive”.

Regarding `CCOC(=O)C1=C(C)NC(C)=C(C(=O)OCC)C1c1cc(Br)cc(Br)c1OCC#CCN1CCN(c2ccccn2)CC1`, the inhibition result in assay [1] is “inactive”. Consider `NCCCC[C@H](N[C@@H](CCc1ccccc1)C(=O)O)C(=O)N1CCC[C@H]1C(=O)O` [LISINOPRIL ANHYDROUS], for which the IC50 in assay [2] came out at 0.281 µM. For the compound `CCOC(=O)C1=C(C)NC(C)=C(C(=O)OCC)C1c1cc(Br)cc(Br)c1OCc1cn(CC(=O)Nc2cccc(C(=O)O)c2)nn1`, the inhibition entry in assay [1] was “inactive”.

In the case of `CCOC(=O)C1=C(C)NC(C)=C(C(=O)OCC)C1c1cc(Br)ccc1OCC#CCN1CCOCC1`, the inhibition entry in assay [1] is “inactive”. As for `CCOC(=O)C1=C(C)NC(C)=C(C(=O)OCC)C1c1cccc(OC)c1OCc1cn(CCC(F)(F)C(F)(F)C(F)(F)C(F)(F)C(F)(F)C(F)(F)C(F)(F)C(F)(F)F)nn1`, the inhibition result in assay [1] is “Dose-dependent effect”. Also, the IC50 is 0.653 µM in assay [2], over 1000 µM in the assay with A549 and over 1000 µM with HEK293. As for `CCOC(=O)C1=C(C)NC(C)=C(C(=O)OCC)C1c1cccc(OC)c1OCC#CCN1CCCC1`, in assay [1], the inhibition result is “inactive”. As to `COc1cccc2c1C(=O)c1c(O)c3c(c(O)c1C2=O)C[C@@](O)(C(=O)CO)C[C@@H]3O[C@H]1C[C@H](N)[C@H](O)[C@H](C)O1` [DOXORUBICIN], the figures for the IC50 with A549 and with HEK293 were 2.6 µM and 0.69 µM, respectively. Regarding `CCOC(=O)C1=C(C)NC(C)=C(C(=O)OCC)C1c1cc(Br)ccc1OCC#CCN1CCN(c2ccccn2)CC1`, in assay [1], the inhibition result is “inactive”.

`CCOC(=O)C1=C(C)NC(C)=C(C(=O)OCC)C1c1cc(Br)cc(Br)c1OCc1cn(CC(=O)Nc2ccc(SC(F)(F)F)cc2)nn1`: in assay [1], the inhibition entry is “inactive”. Same read-out and setting: then `CCOC(=O)C1=C(C)NC(C)=C(C(=O)OCC)C1c1cc(Br)ccc1OCc1cn(CC(=O)Nc2nnc(C(F)(F)F)s2)nn1`, with “inactive”. For `CCOC(=O)C1=C(C)NC(C)=C(C(=O)OCC)C1c1cc(Br)cc(Br)c1OCC#CCN1CCN(CCO)CC1`, in assay [1], the inhibition entry is “Dose-dependent effect”. For the same compound, the half-maximal inhibitory concentration (IC50) in assay [2] is 0.928 µM; in the assay with A549 it was over 1000 µM; in the assay on HEK293, over 1000 µM.

For the compound `CCOC(=O)C1=C(C)NC(C)=C(C(=O)OCC)C1c1cccc(OC)c1OCc1cn(CC(=O)Nc2nnc(C(F)(F)F)s2)nn1`, in assay [1], the inhibition entry is “Dose-dependent effect”. In addition, the 50% inhibitory concentration (IC50) was 0.409 µM in assay [2], over 1000 µM in the assay on A549 and over 1000 µM with HEK293. Regarding `CCOC(=O)C1=C(C)NC(C)=C(C(=O)OCC)C1c1cc(Br)cc(Br)c1OCc1cn(CC(=O)NCCC(=O)O)nn1`, the inhibition entry in assay [1] was “inactive”. In the case of `CCOC(=O)C1=C(C)NC(C)=C(C(=O)OCC)C1c1cccc(OC)c1OCC#CCN1CCN(C)CC1`, in assay [1], the inhibition entry was “inactive”. Turning to `CCOC(=O)C1=C(C)NC(C)=C(C(=O)OCC)C1c1cccc(OC)c1OCC#CCN1CCC(C(=O)OCC)CC1`, the inhibition result in assay [1] was “inactive”.
